In the library only some 3.7% were active in any assay of this set; here they are far more common.
hERG protect – shields human hERG channel from block by proarrhythmic agents | CHO-hERG, FluxOR thallium flux, dofetilide IC70 present | activation (rescue from dofetilide block), less the hit threshold, % at 10 µM | AID 1511 | hit rate 0.51% among 310,000;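 active means activation above the mean of controls blocked by dofetilide plus 5 SD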;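 further: thallium influx through hERG after potassium depolarization seen as dye fluorescence rise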
Kir21 block – inhibitors of mouse Kir2.1 inward-rectifier potassium channel | P35561 | HEK293-Kir2.1, FluxOR thallium flux fluorescence; active compounds read low | B-score at 10 µM | hit rate 0.85% among 310,000;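 active means fluorescence ratio B-score at or below minus 3 SD of library scores, with starting-brightness B-score within 2 SD, cut at about -4.2 in these data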;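 further: channel flux triggered by added potassium and thallium sulfate stimulus; B-score of peak minus minimum fluorescence over baseline after thallium stimulus; more negative B-score means stronger Kir2.1 block with less thallium influx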
KCNK9 inh – inhibitors of human KCNK9 two-pore domain potassium channel. HEK293 KCNK9, FluxOR thallium flux fluorescence; active compounds read low. B-score at 10 µM. hit rate 1.2% among 310,000. AID 488922;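 active means ratio B-score over 3 SD below the library mean, with starting fluorescence within 5 SD of its mean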;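 further: negative B-score means less thallium flux so channel inhibition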
Target sequence (Q9NPC2 whole entry, looked up, the tested form may be a part): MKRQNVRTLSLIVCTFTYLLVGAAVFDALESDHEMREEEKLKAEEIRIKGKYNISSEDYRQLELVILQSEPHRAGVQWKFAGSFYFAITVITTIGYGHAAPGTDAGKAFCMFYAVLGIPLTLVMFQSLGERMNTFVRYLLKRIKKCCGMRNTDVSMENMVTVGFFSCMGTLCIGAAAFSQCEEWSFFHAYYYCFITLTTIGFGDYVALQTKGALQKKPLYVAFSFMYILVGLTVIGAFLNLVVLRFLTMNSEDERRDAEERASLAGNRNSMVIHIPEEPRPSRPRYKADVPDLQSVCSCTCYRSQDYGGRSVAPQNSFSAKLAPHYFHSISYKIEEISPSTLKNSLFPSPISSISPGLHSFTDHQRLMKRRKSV
KCNQ1 pot – potentiators or activators of human KCNQ1 potassium channel; P51787; CHO-K1 KCNQ1, thallium flux FluxOR fluorescence; active compounds read high; B-score at 10 µM; hit rate 0.35% among 310,000;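 active means fluorescence ratio B-score, a plate-corrected score, at least three library SD, with initial intensity B-score within 5 SD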
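Schedule – 37 °C overnight plating, 90-min dark dye load, 20-min compound pretreatment · System – stable KCNQ1 CHO-K1 line · Probe or stimulus – thallium- and potassium-containing depolarizing buffer · Measured by – kinetic FluxOR fluorescence, 10 s baseline plus 110 s post-stimulus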
KCNQ1 block – inhibitors of human KCNQ1 potassium channel; P51787; CHO-K1 KCNQ1, FluxOR thallium flux fluorescence; active compounds read high; B-score at 10 µM; hit rate 1.3% among 310,000;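 active means compounds whose thallium flux B-score, printed positive for inhibition, exceeds three library SD while starting fluorescence stays within three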;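 further: channel opened by potassium depolarization with thallium stimulus after 20 min compound exposure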
KCNK3 inh – human KCNK3 channel inhibition, primary screen. O14649. CHO-KCNK3 thallium flux, FluxOR fluorescence; active compounds read low. B-score at 10 µM. AID 602410. hit rate 0.84% among 340,000;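 active means B-score under library mean minus 4 SD, starting fluorescence ratio at most library mean plus 5 SD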;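 further: more negative B-score means stronger inhibition of thallium flux through KCNK3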
KCNQ1 inh valid – confirmation of human KCNQ1 potassium channel inhibitors; shares compounds with KCNQ1 block; KCNQ1 cell line, FluxOR thallium flux fluorescence; inhibition, % at 10 µM; hit rate 93% among 1,600;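 active means primary screen active, with duplicate mean exceeding buffer control mean plus 3 SD of buffer wells, cut at about 28% in these data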;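 further: 0% = buffer control ratio and 100% = XE991 inhibitor control ratio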
CHO Tl flux – activity in parental CHO cells lacking KCNQ1; shares compounds with KCNQ1 block; parental CHO-K1, FluxOR thallium flux fluorescence ratio; active compounds read low; zero means no signal rise above baseline; fluorescence ratio (Tl flux) at 10 µM; hit rate 21% among 1,600; AID 588366;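 active means mean of duplicate thallium-flux fluorescence ratios in parental host cells more than 5 SD below the buffer control mean, cut at about 0.38 in these data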;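 further: ratio is peak minus minimum fluorescence divided by baseline fluorescence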
KCNQ1 ephys val – blocks human KCNQ1 current in automated patch clamp | shares compounds with KCNQ1 block | KCNQ1-CHO cells | calls only at 10 µM | hit rate 20% among 490;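 active means KCNQ1 current drop exceeding 3 SD of negative control wells, seen in both duplicate runs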;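 further: steady state current during a 2 s step from -80 to +40 mV; negative values mean current inhibition and positive values mean potentiation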
KCNQ2 spec – rat KCNQ2 inhibition in KCNQ1 inhibitor specificity screen. shares compounds with KCNQ1 block. AID 651746. inhibition, % at 10 µM. hit rate 71% among 1,600. KCNQ2 cells, FluxOR thallium flux fluorescence;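 active means mean percent inhibition of the KCNQ2 thallium signal more than 5 SD above the buffer-only control wells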;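 further: KCNQ2 expressed in CHO cells; 0% = buffer control wells and 100% = XE-991 inhibitor control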
KCNQ1 KCNE1 spec – selectivity of KCNQ1 inhibitors: inhibition of human KCNQ1/KCNE1 channel; KCNQ1/KCNE1 cells, FluxOR thallium flux fluorescence; hit rate 77% among 1,600; inhibition, % at 10 µM; shares compounds with KCNQ1 block;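 active means mean percent inhibition of duplicate wells above the buffer-only control mean plus 3 SD of those controls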;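 further: 0% = buffer only wells and 100% = XE-991 inhibitor control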
* hit, by the source's call; i = inactive; . = no result given; + = active, no number.

SMILES	hERG protect	Kir21 block	KCNK9 inh	KCNQ1 pot	KCNQ1 block	KCNK3 inh	KCNQ1 inh valid	CHO Tl flux	KCNQ2 spec	KCNQ1 KCNE1 spec	others
O=C(NCc1nnc(SCC(=O)N2CCN(c3ccccc3)CC2)o1)c1ccc(F)cc1	-8	0.21	i	i	i	i	.	.	.	.
COc1ccc2cc(CCNC(=O)c3ccc(S(=O)(=O)N4CCCC4)cc3)c(=O)[nH]c2c1	-14	-0.21	i	i	i	i	.	.	.	.
N#CC1(NC(=O)COC(=O)C23CC4CC(CC(O)(C4)C2)C3)CCCCC1	-6	-0.75	i	i	i	i	.	.	.	.
OCCNc1nc(Nc2ccc(Br)cc2)nc2ccccc12	-8	-13*	i	i	15*	.	0	0.46	78%*	i
O=C(CCN1CCCC1Cc1ccccc1)c1ccc2c(c1)OCCO2 (centres undefined)	-11	-0.19	i	i	7*	i	82*	0.42	78%*	100%*
CC(C)(C)c1csc(NC(=O)Cc2ccc(S(=O)(=O)N3CCOCC3)s2)n1	-7	-1.4	i	i	9*	i	72*	0.47	i	96%*
Cc1cccc(NS(=O)(=O)c2ccc(C)c(C(=O)N(C)C3CCN(C)CC3)c2)c1	.	.	.	.	.	i	.	.	.	.
O=C(/C(Cl)=C/Nc1ccc(Br)cn1)C(F)(F)F	-8	1.9	i	i	i	i	.	.	.	.
CCN(CC(=O)N1CCOCC1)S(=O)(=O)c1ccc(F)cc1	-3	0.17	i	i	i	i	.	.	.	.
Cc1ccc(F)cc1NCC(=O)Nc1ccc(Br)cc1	-17	-0.19	i	i	8*	i	70*	0.49	99%*	78%*
COC(=O)c1ccccc1S(=O)(=O)N1CCC(NC(=O)C(Cc2cccc(OC)c2OC)NC(C)=O)CC1 (centres undefined)	-8	-0.62	i	i	i	i	.	.	.	.
COc1ccccc1NC(=O)Cc1noc(CSc2nnc(C)n2C)n1	-8	-1	i	i	i	i	.	.	.	.
Cc1nc(-c2cccc(NC(=O)c3cccs3)c2)cs1	-16	-0.63	i	i	i	i	.	.	.	.
COc1ccc(S(=O)(=O)Nc2cc(S(=O)(=O)N3CCOCC3)ccc2OC)cc1	.	.	.	.	.	i	.	.	.	.
O=C(Nc1ccccc1F)Nc1cccc2ccc(O)cc12	-10	2.3	i	i	9*	i	80*	0.54	64%*	i
OC1(C#CCCN2CCCCC2)c2ccccc2-c2ccccc21	3	0.06	i	i	i	i	.	.	.	.
Cc1ccc(-c2nn(-c3ccccc3)cc2/C=N/n2c(-c3ccncc3)n[nH]c2=S)cc1	-3	-1.3	i	i	i	i	.	.	.	.
COC(=O)c1c(C)oc2ccc(N(C(=O)c3ccncc3)S(=O)(=O)c3ccc4ccccc4c3)cc12	-10	0.32	i	i	8*	i	136*	0.4	110%*	140%*
Cc1ccc(NC(=O)C(NC2CCCc3ccccc32)c2ccccc2)cc1Cl (centres undefined)	-7	-2.1	i	i	6*	i	66*	0.36*	100%*	99%*
CCOc1ccc(-c2c(=O)n(OCc3ccccn3)c3ccccc3[n+]2[O-])cc1	-9	0.04	i	i	i	i	.	.	.	.
NS(=O)(=O)c1cccc(NC(=O)COC(=O)CN2C(=O)c3ccccc3C2=O)c1	.	.	.	.	.	i	.	.	.	.
COc1ccc(C(OCC(O)CN(C)C2CCCCC2)c2ccc(OC)cc2)cc1 (centres undefined)	-11	-2.4	i	i	i	i	.	.	.	.
Cc1cc(NC(=O)C(C)SCC(=O)OCc2c(Cl)cccc2Cl)no1 (centres undefined)	-14	-0.18	i	i	i	i	.	.	.	.
COc1cc(/C=C/C(=O)OCC(=O)c2c[nH]c3ccccc23)ccc1OC(F)F	-2	-0.84	i	i	i	i	.	.	.	.
Cc1nc2ccc(NS(=O)(=O)c3ccc(C)c(C)c3)cc2s1	-7	-0.02	i	i	7*	i	68*	0.52	i	i
SMILES	hERG protect	Kir21 block	KCNK9 inh	KCNQ1 pot	KCNQ1 block	KCNK3 inh	KCNQ1 inh valid	CHO Tl flux	KCNQ2 spec	KCNQ1 KCNE1 spec	others
O=C(Nc1ccc(OC(F)(F)F)cc1)Oc1ccccc1N1CCOCC1	-8	-0.37	i	i	6*	i	50*	0.5	70%*	39%*
Cc1ccc(-c2nc3ccccc3nc2-c2ccccc2)cc1	-5	0.04	i	i	15*	i	88*	0.41	108%*	152%*	KCNQ1 ephys val=+
Cc1ccc(Sc2ccc(N)cn2)cc1	-15	1.5	i	i	i	i	.	.	.	.
O=C(CCN1CCc2ccccc2C1)c1ccc2c(c1)OCCO2	-24	0.02	i	i	7*	i	44*	0.38*	70%*	83%*
Fc1cccc(Cl)c1CNc1ccc(N2CCCC2)cc1	-18	0.58	i	i	6*	i	0	0.44	72%*	40%*
Cc1cccc2[nH]c3c(N4CC=C(c5ccc(F)cc5)CC4)ncnc3c12	-14	0.13	i	i	14*	i	162*	0.33*	134%*	+
O=C(Nc1ccc(Br)cc1)Nc1ccccc1F	-5	0.85	i	i	7*	i	52*	0.53	i	i
CCCc1cc(C(=O)Nc2ccc(C(=O)c3ccc(C)cc3)cc2)n(C)n1	-30	0.23	i	i	11*	i	170*	0.36*	140%*	+
Cc1cccc(C)c1-n1nnnc1C1(Nc2ccccc2)CCCCC1	-14	0.01	-7.7*	i	7*	i	109*	0.36*	109%*	130%*
COc1ccc(Nc2cc(C(=O)N3CCc4ccccc4C3)c3ccccc3n2)c(OC)c1	-14	1.3	i	i	7*	i	135*	0.42	130%*	176%*	KCNQ1 ephys val=i

High-throughput results from PubChem.
